The test system of one assay is Candida albicans. Nature of the assay: Antifungal activity against Candida albicans NCIM 3100 after 72 hrs by broth micro-dilution method. Format: functional. Summed up:
(§1)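 Aqueous compound solutions, 2.5 to 20 mg/mL, 100 µL per 4 mm well in nutrient agar seeded from nutrient broth culture (1 cm3 broth with 9 cm3 agar at 45 °C). Plates incubated 72 h at 28 °C and clear-zone diameter measured. MIC taken from inhibition at four concentration levels. Duplicate, repeated twice, modal values. Amphotericin B standard.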
Background: In broth dilution the organism is exposed to a series of concentrations in liquid medium.

A further assay concerns Escherichia coli. Nature of the assay: Antibacterial activity against Escherichia coli ATCC 25922 after 72 hrs by broth micro-dilution method. The conditions noted are these: ATCC 25922, 72 h.
For another assay, the system named is Pseudomonas aeruginosa. As to the kind of experiment: Antibacterial activity against Pseudomonas aeruginosa ATCC 27853 after 72 hrs by broth micro-dilution method. The conditions noted are these: ATCC 27853, 72 h.
A further assay concerns Staphylococcus aureus. As to the kind of experiment: Antibacterial activity against Staphylococcus aureus ATCC 25923 after 72 hrs by broth micro-dilution method. Format: functional. As to conditions: ATCC 25923, 72 h. In short, it runs like this:
(§2)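 Compounds dissolved in H2O and tested at 2.5, 5, 10 and 20 mg/mL. Each strain was seeded in 1 cm3 nutrient broth, mixed with 9 cm3 melted (45 °C) nutrient agar and poured; 4 mm wells were cut. 100 µL compound solution per well, incubated 72 h at 37 °C, and inhibition zone diameter measured. MIC derived from % inhibition at the four levels. Duplicate, repeated twice; modal values. Ampicillin reference.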

A further assay deals with Aspergillus flavus. As to the kind of experiment: Antifungal activity against Aspergillus flavus after 72 hrs by broth micro-dilution method. Format: functional. In short, it runs like this: as §1
A further assay deals with Bacillus subtilis. Nature of the assay: Antibacterial activity against Bacillus subtilis after 72 hrs by broth micro-dilution method. Format: functional. Summed up:
as §2

SMILES strings stand for the structures. In brackets after ≈: the same amount, converted by molar mass. Activity calls are given as the source filed them. No cut-off for these calls is given here.

One may read the MIC as the lowest concentration found to suppress growth. Turning to `Cc1[nH]cc[n+]1Cc1ccc(O)c(/C=N/[C@@H]2CCCC[C@H]2/N=C/c2cc(C[n+]3cc[nH]c3C)ccc2O)c1.[Cl-].[Cl-]` (relative stereo), the MIC in the assay on Candida albicans (NCIM 3100, 72 h) is more than 250 µg/mL; against Escherichia coli, 17.1 µg/mL; against Pseudomonas aeruginosa, more than 10000 µg/mL; with Staphylococcus aureus it was 17.6 µg/mL; against Bacillus subtilis, 17.5 µg/mL. The MIC result in the assay with Aspergillus flavus was “inactive”.

With `Cc1[nH]cc[n+]1Cc1cc(/C=N/[C@@H]2CCCC[C@H]2/N=C/c2cc(C[n+]3cc[nH]c3C)cc(C(C)(C)C)c2O)c(O)c(C(C)(C)C)c1.[Cl-].[Cl-]` (relative stereo), the MIC against Candida albicans (NCIM 3100, 72 h) was 55.5 µg/mL; against Escherichia coli, 13.3 µg/mL; with Pseudomonas aeruginosa it was more than 10000 µg/mL; in the assay with Staphylococcus aureus, 14.9 µg/mL; against Bacillus subtilis, 12.1 µg/mL. In addition, the MIC result with Aspergillus flavus was “inactive”.

In the case of `CCn1cc[n+](Cc2ccc(O)c(/C=N/[C@@H]3CCCC[C@H]3/N=C/c3cc(C[n+]4ccn(CC)c4)ccc3O)c2)c1.[Cl-].[Cl-]` (relative stereo), the MIC in the assay with Candida albicans (NCIM 3100, 72 h) is more than 250 µg/mL; with Escherichia coli it was more than 250 µg/mL; against Pseudomonas aeruginosa, more than 10000 µg/mL; against Staphylococcus aureus, more than 250 µg/mL; in the assay with Bacillus subtilis, 15.2 µg/mL. The MIC entry with Aspergillus flavus was “inactive”.

With `CCCCn1cc[n+](Cc2cc(/C=N/[C@@H]3CCCC[C@H]3/N=C/c3cc(C[n+]4ccn(CCCC)c4)cc(C(C)(C)C)c3O)c(O)c(C(C)(C)C)c2)c1.[Cl-].[Cl-]` (relative stereo), the MIC in the assay on Candida albicans (NCIM 3100, 72 h) was 85.2 µg/mL; in the assay with Escherichia coli, 12.2 µg/mL; in the assay on Pseudomonas aeruginosa it was more than 5000 µg/mL; against Staphylococcus aureus, 16 µg/mL; against Bacillus subtilis, 16.4 µg/mL. For the same molecule, in the assay on Aspergillus flavus, the MIC result is “inactive”.

Consider `CCCCn1cc[n+](Cc2ccc(O)c(/C=N/[C@@H]3CCCC[C@H]3/N=C/c3cc(C[n+]4ccn(CCCC)c4)ccc3O)c2)c1.[Cl-].[Cl-]` (relative stereo), for which the MIC against Candida albicans (NCIM 3100, 72 h) is more than 250 µg/mL; in the assay on Escherichia coli, 16.7 µg/mL; with Pseudomonas aeruginosa it was more than 5000 µg/mL; in the assay with Staphylococcus aureus, 16.2 µg/mL; with Bacillus subtilis it was 11.2 µg/mL. Also, the MIC result in the assay with Aspergillus flavus was “inactive”.

As to `C[C@@H]1[C@H](O)[C@@H](C)/C=C/C=C/C=C/C=C/C=C/C=C/C=C/[C@H](O[C@@H]2O[C@H](C)[C@@H](O)[C@H](N)[C@@H]2O)C[C@@H]2O[C@](O)(C[C@@H](O)C[C@@H](O)[C@H](O)CC[C@@H](O)C[C@@H](O)CC(=O)O[C@H]1C)C[C@H](O)[C@H]2C(=O)O` [AMPHOTERICIN B], the minimum inhibitory concentration (MIC) with Candida albicans (NCIM 3100, 72 h) turned out to be 80 µg/mL (≈ 86.6 µM); with Aspergillus flavus, 40 µg/mL (≈ 43.3 µM).

As to `CC1(C)S[C@@H]2[C@H](NC(=O)[C@H](N)c3ccccc3)C(=O)N2[C@H]1C(=O)O` [AMPICILLIN], the MIC entry in the assay with Candida albicans and with Aspergillus flavus was “inactive” in each case. For the same molecule, the MIC is 15 µg/mL (≈ 42.9 µM) against Escherichia coli, more than 1000 µg/mL in the assay with Pseudomonas aeruginosa, 12.5 µg/mL (≈ 35.8 µM) in the assay with Staphylococcus aureus and 20 µg/mL (≈ 57.2 µM) against Bacillus subtilis.

`CCn1cc[n+](Cc2cc(/C=N/[C@@H]3CCCC[C@H]3/N=C/c3cc(C[n+]4ccn(CC)c4)cc(C(C)(C)C)c3O)c(O)c(C(C)(C)C)c2)c1.[Cl-].[Cl-]` (relative stereo): the minimal inhibitory concentration (MIC) with Candida albicans (NCIM 3100, 72 h) is more than 250 µg/mL; against Escherichia coli, more than 250 µg/mL; against Pseudomonas aeruginosa it was more than 10000 µg/mL; in the assay on Staphylococcus aureus it was 18.4 µg/mL; against Bacillus subtilis it was 16 µg/mL. Besides, the MIC result in the assay on Aspergillus flavus is “inactive”.

These data come from ChEMBL document CHEMBL3124758, “Toward new classes of potent antibiotics: synthesis and antimicrobial activity of novel metallosaldach-imidazolium salts” (2014).
